Laboratory results from ChEMBL document CHEMBL5058577, “EUbOPEN Chemogenomics Library 2 (Multiplex)” (2022).

Test system: Fibroblast
Assay: Multiplex assay against human fibroblast
Type: toxicity, cell-based
How it was run: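 On a CQ1 microscope at 37°C and 5% CO2, live cells were imaged after compound addition. They had been stained at seeding with Hoechst33342, BioTracker Green Microtubule Cytoskeleton Dye, MitoTracker Red and Annexin V Alexa Fluor 680. CellPathfinder machine-learning gating assigned cells to Hoechst high-intensity objects or normal cells, normal cells to healthy, pyknosed or fragmented nuclei, and pyknosed cells to mitotic or apoptotic. Tubulin, mitochondrial-mass and membrane-permeability phenotypes are per cents of healthy-nucleus cells.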

[1] = 12 h, 1 µM, compound concentration 1 uM, replicate 1
[2] = 12 h, 1 µM, compound concentration 1 uM, replicate 2
[3] = 12 h, 10 µM, compound concentration 10 uM, replicate 1
[4] = 12 h, 10 µM, compound concentration 10 uM, replicate 2
[5] = 24 h, 1 µM, compound concentration 1 uM, replicate 1
[6] = 24 h, 1 µM, compound concentration 1 uM, replicate 2
[7] = 24 h, 10 µM, compound concentration 10 uM, replicate 1
[8] = 24 h, 10 µM, compound concentration 10 uM, replicate 2
[9] = 48 h, 1 µM, compound concentration 1 uM, replicate 1
[10] = 48 h, 1 µM, compound concentration 1 uM, replicate 2
[11] = 48 h, 10 µM, compound concentration 10 uM, replicate 1
[12] = 48 h, 10 µM, compound concentration 10 uM, replicate 2

CCn1c(-c2nc3cc(C(=O)N4CCCC(N)C4)ccc3n2C)cc2ccccc21.Cl (stereo not given)
Population Apoptotic (%) [1]: 63%
Population Fragmented Nuclei (%) [1]: 17%
Population Healthy Nuclei (%) [1]: 67%
Population Hoechst High Intensity Objects (%) [1]: 3%
Population Membrane Permeable-Phenotype (%) [1]: 0%
Population Mitochondria Different-Phenotype (%) [1]: 4%
Population Mitotic Cells (%) [1]: 36%
Population Normal (%) [1]: 96%
Population Pyknosed Nuclei (%) [1]: 15%
Population Tubulin-Different-Phenotype (%) [1]: 27%
Total Cell Count [1]: 128
Population Apoptotic (%) [2]: 32%
Population Fragmented Nuclei (%) [2]: 21%
Population Healthy Nuclei (%) [2]: 54%
Population Hoechst High Intensity Objects (%) [2]: 5%
Population Membrane Permeable-Phenotype (%) [2]: 2%
Population Mitochondria Different-Phenotype (%) [2]: 17%
Population Mitotic Cells (%) [2]: 67%
Population Normal (%) [2]: 94%
Population Pyknosed Nuclei (%) [2]: 23%
Population Tubulin-Different-Phenotype (%) [2]: 41%
Total Cell Count [2]: 167
Population Apoptotic (%) [3]: 41%
Population Fragmented Nuclei (%) [3]: 22%
Population Healthy Nuclei (%) [3]: 63%
Population Hoechst High Intensity Objects (%) [3]: 1%
Population Membrane Permeable-Phenotype (%) [3]: 0%
Population Mitochondria Different-Phenotype (%) [3]: 18%
Population Mitotic Cells (%) [3]: 58%
Population Normal (%) [3]: 98%
Population Pyknosed Nuclei (%) [3]: 14%
Population Tubulin-Different-Phenotype (%) [3]: 69%
Total Cell Count [3]: 221
Population Apoptotic (%) [4]: 38%
Population Fragmented Nuclei (%) [4]: 32%
Population Healthy Nuclei (%) [4]: 37%
Population Hoechst High Intensity Objects (%) [4]: 3%
Population Mitochondria Different-Phenotype (%) [4]: 19%
Population Mitotic Cells (%) [4]: 61%
Population Normal (%) [4]: 96%
Population Pyknosed Nuclei (%) [4]: 29%
Population Tubulin-Different-Phenotype (%) [4]: 80%
Total Cell Count [4]: 186
Population Apoptotic (%) [5]: 50%
Population Fragmented Nuclei (%) [5]: 22%
Population Healthy Nuclei (%) [5]: 68%
Population Hoechst High Intensity Objects (%) [5]: 0%
Population Membrane Permeable-Phenotype (%) [5]: 0%
Population Mitochondria Different-Phenotype (%) [5]: 5%
Population Mitotic Cells (%) [5]: 50%
Population Normal (%) [5]: 99%
Population Pyknosed Nuclei (%) [5]: 9%
Population Tubulin-Different-Phenotype (%) [5]: 30%
Total Cell Count [5]: 127
Population Apoptotic (%) [6]: 55%
Population Fragmented Nuclei (%) [6]: 27%
Population Healthy Nuclei (%) [6]: 54%
Population Hoechst High Intensity Objects (%) [6]: 9%
Population Membrane Permeable-Phenotype (%) [6]: 3%
Population Mitochondria Different-Phenotype (%) [6]: 20%
Population Mitotic Cells (%) [6]: 44%
Population Normal (%) [6]: 90%
Population Pyknosed Nuclei (%) [6]: 17%
Population Tubulin-Different-Phenotype (%) [6]: 41%
Total Cell Count [6]: 184
Population Apoptotic (%) [7]: 70%
Population Fragmented Nuclei (%) [7]: 22%
Population Healthy Nuclei (%) [7]: 66%
Population Hoechst High Intensity Objects (%) [7]: 3%
Population Membrane Permeable-Phenotype (%) [7]: 0%
Population Mitochondria Different-Phenotype (%) [7]: 22%
Population Mitotic Cells (%) [7]: 29%
Population Normal (%) [7]: 96%
Population Pyknosed Nuclei (%) [7]: 10%
Population Tubulin-Different-Phenotype (%) [7]: 76%
Total Cell Count [7]: 231
Population Apoptotic (%) [8]: 59%
Population Fragmented Nuclei (%) [8]: 30%
Population Healthy Nuclei (%) [8]: 46%
Population Hoechst High Intensity Objects (%) [8]: 4%
Population Membrane Permeable-Phenotype (%) [8]: 2%
Population Mitochondria Different-Phenotype (%) [8]: 32%
Population Mitotic Cells (%) [8]: 40%
Population Normal (%) [8]: 95%
Population Pyknosed Nuclei (%) [8]: 23%
Population Tubulin-Different-Phenotype (%) [8]: 82%
Total Cell Count [8]: 189
Population Apoptotic (%) [9]: 66%
Population Fragmented Nuclei (%) [9]: 23%
Population Healthy Nuclei (%) [9]: 67%
Population Hoechst High Intensity Objects (%) [9]: 2%
Population Membrane Permeable-Phenotype (%) [9]: 1%
Population Mitochondria Different-Phenotype (%) [9]: 3%
Population Mitotic Cells (%) [9]: 33%
Population Normal (%) [9]: 97%
Population Pyknosed Nuclei (%) [9]: 8%
Population Tubulin-Different-Phenotype (%) [9]: 29%
Total Cell Count [9]: 137
Population Apoptotic (%) [10]: 51%
Population Fragmented Nuclei (%) [10]: 32%
Population Healthy Nuclei (%) [10]: 51%
Population Hoechst High Intensity Objects (%) [10]: 5%
Population Membrane Permeable-Phenotype (%) [10]: 2%
Population Mitochondria Different-Phenotype (%) [10]: 23%
Population Mitotic Cells (%) [10]: 48%
Population Normal (%) [10]: 94%
Population Pyknosed Nuclei (%) [10]: 15%
Population Tubulin-Different-Phenotype (%) [10]: 49%
Total Cell Count [10]: 193
Population Apoptotic (%) [11]: 83%
Population Fragmented Nuclei (%) [11]: 19%
Population Healthy Nuclei (%) [11]: 72%
Population Hoechst High Intensity Objects (%) [11]: 3%
Population Membrane Permeable-Phenotype (%) [11]: 0%
Population Mitochondria Different-Phenotype (%) [11]: 22%
Population Mitotic Cells (%) [11]: 16%
Population Normal (%) [11]: 96%
Population Pyknosed Nuclei (%) [11]: 8%
Population Tubulin-Different-Phenotype (%) [11]: 85%
Total Cell Count [11]: 232
Population Apoptotic (%) [12]: 60%
Population Fragmented Nuclei (%) [12]: 33%
Population Healthy Nuclei (%) [12]: 57%
Population Mitochondria Different-Phenotype (%) [12]: 16%
Population Mitotic Cells (%) [12]: 40%
Total Cell Count [12]: 231

O=C(NCCNCC(O)COc1ccc(O)cc1)N1CCOCC1.O=C(NCCNCC(O)COc1ccc(O)cc1)N1CCOCC1.O=C(O)/C=C/C(=O)O (stereo not given) [XAMOTEROL FUMARATE]
Population Apoptotic (%) [1]: 63%
Population Fragmented Nuclei (%) [1]: 15%
Population Healthy Nuclei (%) [1]: 67%
Population Hoechst High Intensity Objects (%) [1]: 2%
Population Membrane Permeable-Phenotype (%) [1]: 1%
Population Mitochondria Different-Phenotype (%) [1]: 4%
Population Mitotic Cells (%) [1]: 36%
Population Normal (%) [1]: 97%
Population Pyknosed Nuclei (%) [1]: 17%
Population Tubulin-Different-Phenotype (%) [1]: 24%
Total Cell Count [1]: 114
Population Apoptotic (%) [2]: 43%
Population Fragmented Nuclei (%) [2]: 23%
Population Healthy Nuclei (%) [2]: 53%
Population Hoechst High Intensity Objects (%) [2]: 4%
Population Membrane Permeable-Phenotype (%) [2]: 16%
Population Mitochondria Different-Phenotype (%) [2]: 7%
Population Mitotic Cells (%) [2]: 56%
Population Normal (%) [2]: 95%
Population Pyknosed Nuclei (%) [2]: 23%
Population Tubulin-Different-Phenotype (%) [2]: 55%
Total Cell Count [2]: 167
Population Apoptotic (%) [3]: 30%
Population Fragmented Nuclei (%) [3]: 21%
Population Healthy Nuclei (%) [3]: 64%
Population Hoechst High Intensity Objects (%) [3]: 4%
Population Membrane Permeable-Phenotype (%) [3]: 2%
Population Mitochondria Different-Phenotype (%) [3]: 5%
Population Mitotic Cells (%) [3]: 70%
Population Normal (%) [3]: 95%
Population Pyknosed Nuclei (%) [3]: 14%
Population Tubulin-Different-Phenotype (%) [3]: 32%
Total Cell Count [3]: 143
Population Apoptotic (%) [4]: 17%
Population Fragmented Nuclei (%) [4]: 30%
Population Healthy Nuclei (%) [4]: 49%
Population Hoechst High Intensity Objects (%) [4]: 5%
Population Membrane Permeable-Phenotype (%) [4]: 4%
Population Mitochondria Different-Phenotype (%) [4]: 11%
Population Mitotic Cells (%) [4]: 82%
Population Normal (%) [4]: 94%
Population Pyknosed Nuclei (%) [4]: 20%
Population Tubulin-Different-Phenotype (%) [4]: 43%
Total Cell Count [4]: 154
Population Apoptotic (%) [5]: 68%
Population Fragmented Nuclei (%) [5]: 20%
Population Healthy Nuclei (%) [5]: 63%
Population Hoechst High Intensity Objects (%) [5]: 1%
Population Membrane Permeable-Phenotype (%) [5]: 2%
Population Mitochondria Different-Phenotype (%) [5]: 2%
Population Mitotic Cells (%) [5]: 31%
Population Normal (%) [5]: 98%
Population Pyknosed Nuclei (%) [5]: 15%
Population Tubulin-Different-Phenotype (%) [5]: 25%
Total Cell Count [5]: 121
Population Apoptotic (%) [6]: 50%
Population Fragmented Nuclei (%) [6]: 28%
Population Healthy Nuclei (%) [6]: 52%
Population Hoechst High Intensity Objects (%) [6]: 2%
Population Membrane Permeable-Phenotype (%) [6]: 18%
Population Mitochondria Different-Phenotype (%) [6]: 6%
Population Mitotic Cells (%) [6]: 50%
Population Normal (%) [6]: 97%
Population Pyknosed Nuclei (%) [6]: 19%
Population Tubulin-Different-Phenotype (%) [6]: 63%
Total Cell Count [6]: 149
Population Apoptotic (%) [7]: 62%
Population Fragmented Nuclei (%) [7]: 20%
Population Healthy Nuclei (%) [7]: 67%
Population Hoechst High Intensity Objects (%) [7]: 1%
Population Membrane Permeable-Phenotype (%) [7]: 0%
Population Mitochondria Different-Phenotype (%) [7]: 0%
Population Mitotic Cells (%) [7]: 37%
Population Normal (%) [7]: 98%
Population Pyknosed Nuclei (%) [7]: 12%
Population Tubulin-Different-Phenotype (%) [7]: 31%
Total Cell Count [7]: 135
Population Apoptotic (%) [8]: 42%
Population Fragmented Nuclei (%) [8]: 34%
Population Healthy Nuclei (%) [8]: 54%
Population Membrane Permeable-Phenotype (%) [8]: 5%
Population Mitochondria Different-Phenotype (%) [8]: 8%
Population Mitotic Cells (%) [8]: 57%
Population Pyknosed Nuclei (%) [8]: 11%
Population Tubulin-Different-Phenotype (%) [8]: 41%
Total Cell Count [8]: 172
Population Apoptotic (%) [9]: 65%
Population Fragmented Nuclei (%) [9]: 27%
Population Healthy Nuclei (%) [9]: 57%
Population Hoechst High Intensity Objects (%) [9]: 1%
Population Membrane Permeable-Phenotype (%) [9]: 1%
Population Mitochondria Different-Phenotype (%) [9]: 2%
Population Mitotic Cells (%) [9]: 35%
Population Normal (%) [9]: 98%
Population Pyknosed Nuclei (%) [9]: 15%
Population Tubulin-Different-Phenotype (%) [9]: 21%
Total Cell Count [9]: 131
Population Apoptotic (%) [10]: 40%
Population Fragmented Nuclei (%) [10]: 42%
Population Healthy Nuclei (%) [10]: 46%
Population Hoechst High Intensity Objects (%) [10]: 2%
Population Membrane Permeable-Phenotype (%) [10]: 7%
Population Mitochondria Different-Phenotype (%) [10]: 4%
Population Mitotic Cells (%) [10]: 60%
Population Normal (%) [10]: 97%
Population Pyknosed Nuclei (%) [10]: 10%
Population Tubulin-Different-Phenotype (%) [10]: 65%
Total Cell Count [10]: 140
Population Apoptotic (%) [11]: 56%
Population Fragmented Nuclei (%) [11]: 25%
Population Healthy Nuclei (%) [11]: 62%
Population Hoechst High Intensity Objects (%) [11]: 4%
Population Membrane Permeable-Phenotype (%) [11]: 1%
Population Mitochondria Different-Phenotype (%) [11]: 3%
Population Mitotic Cells (%) [11]: 43%
Population Normal (%) [11]: 95%
Population Pyknosed Nuclei (%) [11]: 11%
Population Tubulin-Different-Phenotype (%) [11]: 33%
Total Cell Count [11]: 144
Population Apoptotic (%) [12]: 52%
Population Fragmented Nuclei (%) [12]: 33%
Population Healthy Nuclei (%) [12]: 54%
Population Hoechst High Intensity Objects (%) [12]: 3%
Population Membrane Permeable-Phenotype (%) [12]: 6%
Population Mitochondria Different-Phenotype (%) [12]: 4%
Population Mitotic Cells (%) [12]: 47%
Population Normal (%) [12]: 96%
Population Tubulin-Different-Phenotype (%) [12]: 48%
Total Cell Count [12]: 157
